Assay results reported in the EternaBench riboswitch data.

Tested on: MS2 coat protein
Experiment: apparent Kd, MS2 coat protein; higher = weaker binding; RNA-MaP array; FMN 200 µM where present
Outline: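 On Illumina sequencing-chip clusters, designs were transcribed by stalled E. coli RNA polymerase and titrated with SNAP-549-labelled MS2 coat protein (0.7 or 1.5 nM, doubling to 3 µM), without and then with constant ligand, in 100 mM Tris-HCl pH 7.5, 80 mM KCl, 4 mM MgCl2, BSA, DTT, yeast tRNA and Tween-20. Apparent Kd is the median of filtered per-cluster curve fits to green signal normalised to red-channel RNA signal and control-cluster median Fmax.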

[1] = designed as: OFF switch for flavin mononucleotide, no ligand
[2] = ligand present: flavin mononucleotide, designed as: OFF switch for flavin mononucleotide
[3] = designed as: ON switch for flavin mononucleotide, no ligand
[4] = ligand present: flavin mononucleotide, designed as: ON switch for flavin mononucleotide

| Sequence | apparent Kd [1] [nM] | apparent Kd [2] [nM] | apparent Kd [3] [nM] | apparent Kd [4] [nM] |
| --- | --- | --- | --- | --- |
| UUUUUCUGCUGAGGAUAUUGCUCGUGCGUACAUGAGGAUCACCCAUGUGUCUUGAUCCUCUUCUGCAAGAAGGCAGCUCUCUCU | 403 | 155 | – | – |
| UUGCAGUGCGGGUAGGAUAUGUAGGGUGGUACAUGAGGAUCACCCAUGUGUCCACCCUUCUUCCGGCAGAAGGGCCUGUCACUGC | – | – | 15.2 | 13.5 |
| UUCAUGUGAGGAUAUCAGUAGUAAAAAAAUAAAAUUACUACUGAGAAGGCACAUGAGGAUCACCCAUGUGUCUC | 22.1 | 26.6 | – | – |
| CUUAUGUGAGGAUAUCAGUAGUAAUACAAUAGUAUUACUACUGAGAAGGCACAUGAGGAUCACCCAUGUUCCUU | 28.1 | 131 | – | – |
| AUUUGAAUCGUAGGAUAUCGCUUAAAUUUACCACGAGAAGGACGAACAUGAGGAUCACCCAUGUAUCAUGGUGUAGAUAAUUUG | 68.2 | 249 | – | – |
| ACGGAACAUGAGGAUCACCCAUGUAUCUGAGAUAUGGUCUCGCAGGAUAUUCAGAGAAGCCAAUCGGAGAAGGGUGACACCAAA | – | – | 36.6 | 19.6 |
| GUAGCUCCUGACAUGAGGAUCACCCAUGUUCACUUAUUAAAUCAGGAUAUCCUCUCGAAACGAGAGGAGAAGGGAUAAGCUACU | – | – | 7.84 | 7.36 |
| UGAUCCCAUGUCAGGAUAUAGAGGCGGUAGCCUGGCUAGAAGGGACAUGAGGAUCACCCAUGUCGGUUCUUGCC | 35.5 | 21.3 | – | – |
| GCUAUUGGCUAAGGAUAUGGAUACAUGAGGAUCACCCAUGUAAGAAUUGUGAUCAUAUAAAUGAUCCAGAAGGUAGCUGUUAGC | 280 | 502 | – | – |
| CAAGUACCAGAGGAUAUGGCGGUGCACUCCGUGCCAGAAGGUUGGACAUGAGGAUCACCCAUGUGCGAUUAGCU | 26 | 27.1 | – | – |
| ACAUUGUAUGUGAGGAUAUCGAUGGGAUGGGUUGUCGAGAAGGCACAUGAGGAUCACCCAUGUGGGAAACAGCA | 39.5 | 170 | – | – |
| AUGCUAGUGUGAGGAUAUCAACAUGAGGAUCACCCAUGUUGGAAGUACACGACAUGCGGUACAUUUGAGAAGGUACAUUAGCAU | 58.2 | 108 | – | – |
| CUAUAUAAUACCUCAUGUACAUGAGGAUCACCCAUGUUAACUUAGGAUAUAUUUAUAUUAAUAGAGUAGAAGGAAGUACUAUUG | 27.4 | 21.2 | – | – |
| GAUCAAAACACUCCUUACACUACAUGAGGAUCACCCAUGUAGCAGGAUAUCGUUGCUCCUCGCUGCGAGAAGGGCUACGGGCGG | 8.02 | 13.8 | – | – |
| UUAUUUUGUCAAGGAUAUGUAUUAUUGAUUUGAAAACAUGAGGAUCACCCAUGUAUAUGGUGGGAACAGAAGGUGAAUGGUGAA | 194 | 215 | – | – |
| CGGUGACUGGUGAGGAUAUCGUGUUCGAAAGAACGUGAGAAGGCACAUGAGGAUCACCCAUGUGAUCCUCAUCG | 26.1 | 163 | – | – |
| AACAAACAUGAGGAUCACCCAUGUCAGGAUAUGCAAACAACAAACAACAAACAACAAAGCAGAAGGGACAACAA | 23.7 | 30.2 | – | – |
| ACAUGAGGAUCACCCAUGUACAUGGGUUUAAUUGUGUGUUACUAGGAUAUGUAUUUGAAUUUACAACAGAAGGAGUAUUACUGU | 621 | 179 | – | – |
| UUUGUACAUGAGGAUCACCCAUGUGAGGAUAUGCUUUAUUAUUAUUAUUAUUAUUAUUGCAGAAGGCACGUUGU | 69.7 | 98.2 | – | – |
| UGUGCGUAUGUGAGGAUAUGCUGGUCCUUGGAUCGGCAGAAGGCACAUGAGGAUCACCCAUGUGGUGUCGUUCG | 239 | 24 | – | – |
| GGGUACAUCGGAGGAUAUCAUGUAUAUACAUGAGGAUCACCCAUGUCGAUGGAGACAUCGGAGAUUGAGAAGGCCGAUGUACCG | – | – | 826 | 31.5 |
| AGAGCCUCGUGAGGAUAUACAUGAGGAUCACCCAUGUAAAUGAAUGAACGGAGGAAACUCCGAAUGUAGAAGGCACGAGGCUCA | 27.9 | 166 | – | – |
| UUGUAAACUAUCCGUACAUGAGGAUCACCCAUGUGCAAGAGCAGAAGGACGUGGCACUCGAGUACGUAGGAUAUGCAUGGAUGG | – | – | 27.1 | 9.59 |
| CCUCAUGGUCGAGGAUAUAUAACGUGGAACGUAAUAGAAGGCGACAUGAGGAUCACCCAUGUAGCGUCCACUGGAGUCGCGCGG | 119 | 62.2 | – | – |

| Sequence | apparent Kd [1] [nM] | apparent Kd [2] [nM] | apparent Kd [3] [nM] | apparent Kd [4] [nM] |
| --- | --- | --- | --- | --- |
| AAAAGUACAGGAUAUACAUGAGGAUCACCCAUGUAGAAAGGAAGUGUAAAAAAAAAGUGUAGAAGGGUGCAUGA | 33.1 | 27.9 | – | – |
| AAUAUGUUGCAGAAGGCCAUGUUGUGGUAGUACCUCAUGACAUGAGGAUCACCCAUGUUUGUGUUGGAGGAUAUGCAAUAUAUU | 37.7 | 201 | – | – |
| AAAUUAAGGAGAGGAUAUUGACAUGAGGAUCACCCAUGUAUUUGGGAGUGUUUACUGAAUUCUUACGAGAAGGCUUACGAAAUU | 308 | 234 | – | – |
| AACAGCUCGUCAGGAUAUAUUUUCCUUUUAUGUAUUUAUGUACAUGAGGAUCACCCAUGUUGAUAGUAGAAGGGACGAGCUGAA | 13.8 | 34.4 | – | – |
| GACGGGUGGGUAGGAUAUGGCUAUGUCUCAUUGCUAGAAGGACCAGCUGCUACAUGAGGAUCACCCAUGUCGUAGUGCACCCAG | – | – | 189 | 13.1 |
| UAAAUUUUGUAAGGAUAUACACGAGAUUCAAGUGUAGAAGGUACUUACAUGAGGAUCACCCAUGUAUACAUGGAUCAUAGAUAU | – | – | 305 | 63.9 |
| CACUCAGGCACAUGAGGAUCACCCAUGUCCCGGAAGCCGAGACAGGAUAUGUGCCUCGAAUGUGCACAGAAGGGUCUACUAUAU | – | – | 226 | 180 |
| UGUCGGAGCAGAGGAUAUACAUGAGGAUCACCCAUGUAAUAUGAUCUAGCCUGGAAACAGGCAAUGUAGAAGGCUGCUCCGACA | 92.6 | 1020 | – | – |
| CAAAGCAGUAAGGAUAUAUGGUAGCCAGUUACCGUAGAAGGUAUAACAUGAGGAUCACCCAUGUCCAUAUGAUU | 56.8 | 57.7 | – | – |
| GAAAAGUAAGGAUAUGCACACAGUGAGGAAACUCACUGUGUGCAGAAGGUACAUGAGGAUCACCCAUGUUUCUC | 38.1 | 187 | – | – |
| UAAGUUGAGGAGAAGGGAGCACAUGAGGAUCACCCAUGUGGUUCUUUGUGCUCAGGAUAUCCAUGGAGCUCCAACGCGUUCCCG | 63.1 | 10.3 | – | – |
| UUAAUUAACAAGAAGGCUAACAUGAGGAUCACCCAUGUUGUACAUGGAUAUAGAGGAUAUUGCUAAUAAUUAUUUAUCUUAAUU | 25.3 | 19.4 | – | – |
| UUACGUCCCGUUUACAUGAGGAUCACCCAUGUCGAAAGAGCGGAGGAUAUGCUACCUAGUUGGUAGCAGAAGGUUGCAACGUCG | – | – | 17.7 | 28.3 |
| AACCACCGCACGGACACGUCGAGUCAGGAUAUACAUGAGGAUCACCCAUGUGAAGGCCGGCUCAUGUAGAAGGGACAGGCGUUG | 11.4 | 15.7 | – | – |
| UGGUACAUGGGAGGAUAUGGGAUGAUAACAUGAGGAUCACCCAUGUUAAAGAUGCCGAGAGGCAACUAGAAGGCCCAUGUACCU | – | – | 281 | 62.4 |
| AGUCAGAGCAGAGGAUAUAUACAUGAGGAUCACCCAUGUGACUGACUACGCUAGAAAUAGCAUGUAUAGAAGGCUGCUCUGACA | 344 | 911 | – | – |
| UUCAGCUCGUGAGGAUAUACAUGUGCUGGAAACAGCAUUAUAUUUUUCACAUGAGGAUCACCCAUGUAGAAGGCACGAGCUGAG | 15.7 | 27.3 | – | – |
| UAGAUGGGAGGAUAUGCGUAGAUGCGGAUUCGUGUGGUGCUACAUGAGGAUCACCCAUGUAGAAGGCCCGUCUU | 14.4 | 22 | – | – |
| AUUGUUUUCAUAGGAUAUUGACAUUUAUUUAUUCAAGAAGGAUGAUUACAUGAGGAUCACCCAUGUUAUUAUGGAUUAACUAGU | 23.7 | 43.2 | – | – |
| AGCGGCGCAGACCACCGCAAAACCAGAAGGACAUGAGGAUCACCCAUGUAACAAAACAGGGCGAUGUAGGAUAUGGCAGACCCA | 13 | 13.7 | – | – |
| GUCUUCCUAGGAUAUACAUGAGGAUCACCCAUGUACAGUUUCGUCUUGGGAUACUCGCGUAGAAGGAGGUGGAU | 31.9 | 23.4 | – | – |
| CAUAUAGUAGUGAGGAUAUGCGAAUAUAUAAUUAAGUAGAAGGCACAUGAGGAUCACCCAUGUAUAUUGUAAAG | 20.6 | 20.6 | – | – |
| CUUUUAUUGGUCCAUUUUUUCAACAUGAGGAUCACCCAUGUGCAGGAUAUCGUGAUUAUUAUCAACGAGAAGGGCAGAUUCACG | 29 | 73.6 | – | – |
| CCUUUGAAGAUCCAAAAUUUCAACAUGAGGAUCACCCAUGUGCAGGAUAUCGUGCCAGUGAUGUACGAGAAGGGCAGACUCUGC | 176 | 177 | – | – |
